In ChEMBL document CHEMBL3414528, “Novel naftopidil-related derivatives and their biological effects as alpha1-adrenoceptors antagonists and antiproliferative agents” (Eur J Med Chem, 2015):
The source made the active and inactive calls. The calls are words filed in the database; no cut-off is given here.

Legend:
[1] = Cell cycle arrest in human PC3 cells assessed as accumulation at S phase at 30 uM after 24 hrs by propidium iodide staining-based flow cytometry (reference value: 27.26%); type: functional; conditions: PC-3
How it was run: (§1)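 PC-3 cells given compound at 5, 10, 15, 20 or 30 μM, or 0.1% DMSO vehicle, for 24 h; stained with propidium iodide and analysed by flow cytometry for G0/G1, S and G2/M fractions.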

PC-3 [2] = test: Induction of apoptosis in human PC3 cells assessed as total apoptotic cells at 30 uM after 24 hrs by annexin V/propidium iodide staining-based flow cytometry; type: functional
How it was run: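 Phosphatidylserine exposure in PC-3 cells after 24 h at 0, 5, 10, 20 or 30 μM, by Alexa Fluor 488 annexin V/PI double staining and flow cytometry; early apoptotic = AV+/PI−, late apoptotic or dead = AV+/PI+.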

[3] = Induction of apoptosis in human PC3 cells assessed as upregulation of caspase3 level after 24 hrs by Western blotting analysis; type: functional, cell-based; conditions: PC-3
How it was run: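 PC-3 cells exposed for 24 h to 0, 1, 5, 10, 20 or 30 μM; Bax, Bcl-2 and activated caspase-3 measured by Western blot, reported as Bax/Bcl-2 value.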

[4] = Cell cycle arrest in human PC3 cells assessed as accumulation at S phase at 15 uM after 24 hrs by propidium iodide staining-based flow cytometry (reference value: 27.26%); type: functional; conditions: PC-3; how it was run: as §1
PC-3 [5] = test: Antiproliferative activity against human PC3 cells assessed as reduction in cell viability at 1.5 to 100 uM by WST-8 assay in presence of 50 uM of norepinephrine; type: functional, cell-based
How it was run: (§2)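 PC-3 cells treated with compound at 100, 75, 50, 25, 12.5, 6.25, 3.0 and 1.5 μM alone or together with norepinephrine (20 or 50 μM); viability by WST-8. Mean ± SEM, two-way ANOVA with post-hoc tests.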

Rattus norvegicus [6] = organism: Rattus norvegicus; test: Selectivity ratio for Sprague-Dawley rat prostatic vas deferens adrenergic alpha-1A receptor to Sprague-Dawley rat spleen adrenergic alpha-1B receptor
[7] = Cell cycle arrest in human PC3 cells assessed as accumulation at G2/M phase at 30 uM after 24 hrs by propidium iodide staining-based flow cytometry (reference value: 33.04%); type: functional; conditions: PC-3; how it was run: as §1
DU-145 = test: Cytotoxicity against human DU145 cells after 48 hrs by WST-8 assay; type: functional, cell-based; conditions: DU-145, 48 h
Rattus norvegicus [8] = organism: Rattus norvegicus; test: Selectivity ratio for Sprague-Dawley rat thoracic aorta adrenergic alpha-1D receptor to Sprague-Dawley rat spleen adrenergic alpha-1B receptor; type: tissue-based
[9] = Cell cycle arrest in human PC3 cells assessed as accumulation at G0/G1 phase at 10 uM after 24 hrs by propidium iodide staining-based flow cytometry (reference value: 39.20%); type: functional; conditions: PC-3; how it was run: as §1
PC-3 [10] = test: Inhibition of norepinephrine-induced cell proliferation in human PC3 cells at 1.5 to 100 uM by WST-8 assay; type: functional, cell-based; how it was run: as §2
[11] = molecular target: T1, Alpha-1A adrenergic receptor (Rattus norvegicus, UniProt P43140); test: Antagonist activity at Sprague-Dawley rat prostatic vas deferens adrenergic alpha-1A receptor after 20 mins; conditions: read-out: pA2 (converted)
T1 sequence (P43140 whole entry): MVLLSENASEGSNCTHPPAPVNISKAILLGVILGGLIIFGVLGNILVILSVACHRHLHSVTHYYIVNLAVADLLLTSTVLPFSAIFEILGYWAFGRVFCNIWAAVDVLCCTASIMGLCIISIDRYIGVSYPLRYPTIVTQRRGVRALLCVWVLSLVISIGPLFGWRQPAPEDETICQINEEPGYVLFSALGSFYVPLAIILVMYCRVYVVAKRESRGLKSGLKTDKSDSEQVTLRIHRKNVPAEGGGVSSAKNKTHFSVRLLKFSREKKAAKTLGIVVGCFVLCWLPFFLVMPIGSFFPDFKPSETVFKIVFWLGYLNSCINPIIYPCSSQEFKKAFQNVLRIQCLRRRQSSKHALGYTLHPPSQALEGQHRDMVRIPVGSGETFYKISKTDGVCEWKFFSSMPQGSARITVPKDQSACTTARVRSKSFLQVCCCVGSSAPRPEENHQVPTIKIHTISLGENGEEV
How it was run: (§3)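 Isolated rat tissues (prostatic vas deferens, spleen, thoracic aorta) contracted with cumulative norepinephrine; concentration-response curves recorded in presence of increasing antagonist concentrations, antagonism read as rightward curve shift. Mean ± SEM of five to eight separate experiments.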

[12] = molecular target: T2, Alpha-1D adrenergic receptor (Rattus norvegicus, UniProt P23944); test: Antagonist activity at Sprague-Dawley rat thoracic aorta adrenergic alpha-1D receptor after 20 mins; conditions: read-out: pA2 (converted); how it was run: as §3
T2 sequence (P23944 whole entry): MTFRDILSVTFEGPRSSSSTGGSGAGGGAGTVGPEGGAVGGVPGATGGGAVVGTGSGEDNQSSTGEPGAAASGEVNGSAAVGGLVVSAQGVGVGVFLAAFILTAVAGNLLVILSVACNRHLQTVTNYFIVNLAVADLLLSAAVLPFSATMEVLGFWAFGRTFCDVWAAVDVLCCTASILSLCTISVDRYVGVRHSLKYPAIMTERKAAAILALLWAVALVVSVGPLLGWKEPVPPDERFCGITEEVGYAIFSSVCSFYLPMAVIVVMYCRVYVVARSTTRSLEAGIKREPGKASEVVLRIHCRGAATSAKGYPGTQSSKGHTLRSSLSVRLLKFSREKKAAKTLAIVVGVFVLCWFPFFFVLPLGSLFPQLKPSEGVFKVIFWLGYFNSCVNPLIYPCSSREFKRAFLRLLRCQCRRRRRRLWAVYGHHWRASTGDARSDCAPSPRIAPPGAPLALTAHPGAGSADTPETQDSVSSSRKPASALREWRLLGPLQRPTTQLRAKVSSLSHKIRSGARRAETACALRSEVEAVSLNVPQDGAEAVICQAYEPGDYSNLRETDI

[13] = Cell cycle arrest in human PC3 cells assessed as accumulation at G2/M phase at 5 uM after 24 hrs by propidium iodide staining-based flow cytometry (reference value: 33.04%); type: functional; conditions: PC-3; how it was run: as §1

In the case of `COc1ccccc1N1CCN(CCCNC(=O)c2cc3ccccc3n2Cc2ccccc2)CC1`, the Activity [1] is reported as 20.9%, the Activity (PC-3 [2]) is reported as 83% and the Activity [3] is reported as “Dose-dependent effect”. For the same compound, the Activity [4] was 14.5%, the Activity (PC-3 [5]) was “inactive” and the Ratio (Rattus norvegicus [6]) was 19.1. It also gave an Activity [7] of 41.7%, an IC50 (DU-145) of 33300 nM and a Ratio (Rattus norvegicus [8]) of 47.9. For the same compound, the Activity [9] was 58.5%, the inhibition (PC-3 [10]) was “Active” and the Kb [11] was 7.41 nM. The Kb [12] was 2.75 nM and the Activity [13] was 33.5%.
